HEK293 NFkB inh: inhibitors of PMA/ionomycin-induced NF-kB reporter, primary screen, antigen receptor NF-kB inhibitor project, cell-based, HEK-293 luciferase reporter, luminescence; inhibition, % at 3 µM; AID 465, 2006; actives 0.21% (n = 62,000); HEK-293 NF-kB luciferase reporter;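 active means inhibition above the mean of all tested compounds plus 3 SD, cut at about 40% in these data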;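 further: 0% = stimulated DMSO wells and 100% = 10 µM reference inhibitor 5653914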
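Material: HEK-293 cells with stable firefly luciferase reporter driven by four HIV NF-kB elements / Also added: PMA plus ionomycin mix as NF-kB-activating stimulus / Compound dosing: 3 µM once, 0.30% DMSO / Times: 1 h pretreatment, 16 h stimulation, 37 °C / Signal: luminescence / Evaluation: per-plate % inhibition versus controls / Benchmarks: DMSO and 10 µM reference inhibitor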
JNK3 inh: JNK3 kinase activity inhibitors, primary screen, biochemical, human, purified enzyme | Mitogen-activated protein kinase 10 (Homo sapiens), P53779 | HTS | inhibition, % at 8 µM | actives 0.61% (n = 60,000) | AID 746, 2007; in the data active means inhibition above about 17%;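 further: 0% = DMSO and 100% = reference inhibitor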
Target sequence (P53779 whole entry, looked up): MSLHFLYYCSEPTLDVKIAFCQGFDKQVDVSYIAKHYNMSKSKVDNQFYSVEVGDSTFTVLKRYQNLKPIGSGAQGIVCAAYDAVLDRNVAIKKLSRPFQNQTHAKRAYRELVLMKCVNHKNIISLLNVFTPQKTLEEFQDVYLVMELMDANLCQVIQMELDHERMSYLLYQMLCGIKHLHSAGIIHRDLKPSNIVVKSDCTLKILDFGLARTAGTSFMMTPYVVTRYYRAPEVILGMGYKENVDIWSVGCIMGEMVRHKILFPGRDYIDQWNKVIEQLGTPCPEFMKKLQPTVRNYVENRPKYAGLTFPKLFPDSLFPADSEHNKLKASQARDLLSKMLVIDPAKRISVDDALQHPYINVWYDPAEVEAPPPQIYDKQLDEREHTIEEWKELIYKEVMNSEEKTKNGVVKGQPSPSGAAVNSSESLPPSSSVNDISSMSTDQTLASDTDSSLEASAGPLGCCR
Hsp90 inh: tumor Hsp90 inhibitors, primary screen, cell lysate, fluorescence polarization, NCI-N417 lysate; actives 0.35% (n = 64,000); Cy3B-geldanamycin FP displacement; inhibition, % at 30 µM;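 active means inhibition above 50%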;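 further: 0% = tracer plus lysate wells and 100% = tracer alone without lysate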
TNAP act mid DEA: human TNAP enzyme activators, primary screen, biochemical, luminescent, intermediate phosphate acceptor level. Alkaline phosphatase, tissue-nonspecific isozyme (Homo sapiens), P05186. purified TNAP, CDP-star luminescence, 100 mM DEA, 30 min; stronger effect = higher value; scale: 0 levamisole-inhibited, 1 vehicle-only enzyme. activation factor at 20 µM. 64,000 tested, under 10 active;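 active means activation factor of at least 2 at 20 µM, relative to controls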
PKA kinase inh: inhibitors of human PKA kinase activity, primary screen, biochemical, ATP-depletion luminescence, Kemptide substrate | cAMP-dependent protein kinase catalytic subunit alpha (Homo sapiens), P17612 | PKA Kemptide phosphorylation, Kinase-Glo ATP luminescence | inhibition, % at 6 µM | actives 0.1% (n = 65,000) | AID 524, 2006;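 active means inhibition above the screen-wide mean inhibition plus 3 SD, cut at about 21% in these data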
ROCK2 blocker: inhibitors of human ROCK2 kinase, primary screen, biochemical, high-throughput, luminescence; actives 0.35% (n = 60,000); AID 604, 2007; inhibition, % at 6 µM; purified ROCK2, Kinase-Glo ATP depletion luminescence; Rho-associated protein kinase 2 (Homo sapiens), O75116;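 active means inhibition above the screen-wide mean inhibition plus 3 SD, cut at about 18% in these data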;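 further: plate controls were DMSO wells for no effect and Y-27632 control wells after no-enzyme background subtraction for full effect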
An asterisk follows results filed as active. Hits are enriched below; roughly 0.94% of the tested compounds scored in any of these assays.

How did CN1C=CC(=C2C(=O)c3ccccc3C2=O)C=C1 do in these assays?
HEK293 NFkB inh: -15.4; JNK3 inh: 32.0*; Hsp90 inh: -1.8; TNAP act mid DEA: 0.9; PKA kinase inh: -0.5; ROCK2 blocker: -1.3

Results for COc1cccc(Oc2cnc(N)nc2-c2ccc(OC)cc2O)c1 ?
HEK293 NFkB inh: 43.4*; JNK3 inh: 0.2; Hsp90 inh: 7.3; TNAP act mid DEA: 0.7; PKA kinase inh: 7.8; ROCK2 blocker: 6.5

How did Nc1nc(SCc2ccc([N+](=O)[O-])cc2)c2ncn([C@@H]3O[C@H](CO)[C@H](O)C3O)c2n1 (stereo partly drawn) do in these assays?
Hsp90 inh: 46.1

Results for Cn1ccnc1SCC(=O)c1cc2ccccc2o1 ?
HEK293 NFkB inh: 1.2; TNAP act mid DEA: 0.9; PKA kinase inh: -1.1

Results for COc1cc(/C=C(\C#N)C(=O)c2ccc(O)c(O)c2)cc(I)c1O ?
Hsp90 inh: 72.6*

What do the screens show for `CCCCC#Cc1nc(N)c2ncn([C@@H]3O[C@H](C(=O)NCC)[C@@H](O)[C@H]3O)c2n1`?
Hsp90 inh: 2.3

How did Cc1ccc(Cl)cc1N1CCN(C(=O)c2cn(C)c(=O)c3c2c2ccccc2n3C)CC1 do in these assays?
HEK293 NFkB inh: 11.6; JNK3 inh: -3.4; Hsp90 inh: -3.6; TNAP act mid DEA: 0.9; PKA kinase inh: 6.8; ROCK2 blocker: 9.4

How did COc1ccccc1N1CCN(CCN(C(=O)c2ccc(I)cc2)c2ccccn2)CC1 do in these assays?
Hsp90 inh: 0.5

How did Cc1ccccc1-n1nc(C)c2cc(C(=O)N3CCOCC3)sc21 do in these assays?
HEK293 NFkB inh: 10.4; JNK3 inh: 23.2*; Hsp90 inh: -5.4; TNAP act mid DEA: 0.9; PKA kinase inh: 1.8; ROCK2 blocker: 3.5

How did C=C(C)COc1ccc(-c2[nH]ncc2-c2ccc(OC)c(OC)c2)c(O)c1 do in these assays?
HEK293 NFkB inh: 57.5*; JNK3 inh: 7.8; Hsp90 inh: -0.5; TNAP act mid DEA: 1.3; PKA kinase inh: 7.5; ROCK2 blocker: 6.6

How did CC1CC(C)(C)Nc2ccc(OC(=O)c3ccco3)cc21 (stereo not drawn) do in these assays?
HEK293 NFkB inh: 57.9*; JNK3 inh: 9.2; Hsp90 inh: 4.2; TNAP act mid DEA: 0.9; PKA kinase inh: 6.7; ROCK2 blocker: 1.1

What do the screens show for `CC(C)n1nc(C(=O)OCC(=O)N(C)C2CCS(=O)(=O)C2)c2ccccc2c1=O` (stereo not drawn)?
HEK293 NFkB inh: 13.4; JNK3 inh: 21.3*; Hsp90 inh: -2.0; TNAP act mid DEA: 0.9; PKA kinase inh: -0.4; ROCK2 blocker: -0.4

How did O=S1(=O)C=C(Sc2nc3ccccc3s2)c2ccccc21 do in these assays?
HEK293 NFkB inh: 45.9*; JNK3 inh: 5.6; Hsp90 inh: -1.7; TNAP act mid DEA: 0.9; PKA kinase inh: 1.6; ROCK2 blocker: 3.1

Results for N#CC(=C(\N)Sc1ccccc1N)/C(C#N)=C(/N)Sc1ccccc1N ?
Hsp90 inh: inactive

What do the screens show for `COc1ccc(-c2cnc(N)nc2-c2ccc(OC)cc2O)cc1`?
HEK293 NFkB inh: 16.3; JNK3 inh: 31.0*; Hsp90 inh: 8.4; TNAP act mid DEA: 0.9; PKA kinase inh: 10.0; ROCK2 blocker: 8.8

What do the screens show for `Cn1ncc2c(NCc3ccccc3)ncnc21`?
HEK293 NFkB inh: 13.1; JNK3 inh: 18.2*; Hsp90 inh: -1.3; TNAP act mid DEA: 0.9; PKA kinase inh: 1.3; ROCK2 blocker: -0.1

How did Clc1ccc(-n2ncc3c(NCc4cccs4)ncnc32)cc1 do in these assays?
JNK3 inh: 0.8; Hsp90 inh: -2.9; TNAP act mid DEA: 1.1; PKA kinase inh: -3.8; ROCK2 blocker: -19.1

What do the screens show for `CCn1c(SCC(=O)c2cc(C)n(CC3CCCO3)c2C)nc2ccccc21` (stereo not drawn)?
HEK293 NFkB inh: 8.8; JNK3 inh: -3.1; Hsp90 inh: -8.2; TNAP act mid DEA: 1; PKA kinase inh: -5.0; ROCK2 blocker: -0.3

How did Oc1c(C(Nc2nc3ccccc3s2)c2ccco2)ccc2cccnc12 (stereo not drawn) do in these assays?
HEK293 NFkB inh: 70.9*; JNK3 inh: -1.0; Hsp90 inh: -2.2; TNAP act mid DEA: 1.1; PKA kinase inh: 6.8; ROCK2 blocker: 2.4

Results for O=C(NCc1ccc2c(c1)OCO2)c1cccc2c1C(=O)N(C1CCCCC1)C2 ?
HEK293 NFkB inh: 5.0; JNK3 inh: 6.4; Hsp90 inh: -3.1; TNAP act mid DEA: 0.9; PKA kinase inh: 1.3; ROCK2 blocker: 4.0

What do the screens show for `Cc1cccc(N2CCN(C(=O)c3cn(C)c(=O)c4c3c3ccccc3n4C)CC2)c1C`?
HEK293 NFkB inh: 13.2; JNK3 inh: -1.4; Hsp90 inh: 0.2; TNAP act mid DEA: 0.9; PKA kinase inh: 0.9; ROCK2 blocker: 169.1*

What do the screens show for `Cc1cccc(-n2ncc3c(NCc4ccccc4)ncnc32)c1`?
HEK293 NFkB inh: 11.1; JNK3 inh: 14.2; Hsp90 inh: 1.9; TNAP act mid DEA: 0.9; PKA kinase inh: -5.2; ROCK2 blocker: -1.8

What do the screens show for `O=C(O)c1n[nH]c2ccccc12`?
HEK293 NFkB inh: 10.1; TNAP act mid DEA: 0.9; PKA kinase inh: 0.6

Results for COc1cc2nc(N3CCN(C(=O)OCc4ccccc4)C(C(=O)NC(C)(C)C)C3)nc(N)c2cc1OC (stereo not drawn) ?
Hsp90 inh: -0.7

How did CCS(=O)(=O)NCc1ccc2[nH]c3c(c2c1)CCCC3 do in these assays?
HEK293 NFkB inh: 7.4; JNK3 inh: 1.7; Hsp90 inh: 70.8*; TNAP act mid DEA: 0.9; PKA kinase inh: -0.6; ROCK2 blocker: -1.8

How did CCN1C=CC(=C2C(=O)c3ccccc3C2=O)C=C1 do in these assays?
HEK293 NFkB inh: 49.9*; JNK3 inh: 61.9*; Hsp90 inh: -0.7; TNAP act mid DEA: 1; PKA kinase inh: -4.5; ROCK2 blocker: -32.0

What do the screens show for `Cc1cccc(-n2ncc3c(NCc4cccs4)ncnc32)c1`?
HEK293 NFkB inh: -13.0; JNK3 inh: 22.3*; Hsp90 inh: -2.7; TNAP act mid DEA: 0.9; PKA kinase inh: 7.3; ROCK2 blocker: 4.7

How did COc1ccc(C(C)=O)cc1COC(=O)c1c(C)noc1C do in these assays?
HEK293 NFkB inh: 7.6; JNK3 inh: 23.7*; Hsp90 inh: -1.9; TNAP act mid DEA: 1.1; PKA kinase inh: 1.9; ROCK2 blocker: 2.8

How did OCC1NC[C@@H](O)C(O)[C@@H]1O (stereo partly drawn) do in these assays?
Hsp90 inh: -2.3

Source: PubChem (several laboratories)
